A short description of this series: Toxicity liver stage against HepG2, at 10uM. In kind it is cell-based. Details: test concentration 10 uM, cell line HepG2-A16-CD81EGFP. As to conditions: human, HepG2-A16-CD81EGFP cells; read-out: INHIBITION
The method in brief: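 Uninfected HepG2-A16-CD81EGFP cells, 3 × 10^3 per well, 1536-well, plated on prespotted compound at 10 μM final, parasite-free screening media added to match infected plates; puromycin 10 μM positive, DMSO 0.5% negative; run in parallel with 48 h PbLuc assay at 37 °C, 5% CO2; viability by CellTiter-Glo luminescence, normalized to controls.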
Consider `Cc1nc(N2CCN(C)CC2)ncc1C(=O)N1CCCCCC1`, for which the cytotoxicity at 10 µM was -3.48%. For `COc1ccc2c(c1)CN(Cc1ccco1)C(=O)CCN2CC(C)(C)O`, the cytotoxicity at 10 µM is -7.08%. With `Cc1cccc2c1ccn2CC(=O)NC[C@@H]1CCCN2CCCC[C@H]12`, the cytotoxicity at 10 µM worked out at 3.14%. In the case of `COc1ccc(-c2n[nH]c(C)c2CC(=O)NCC2CCOCC2)cc1`, the cytotoxicity at 10 µM was -4.28%. Under `CN(C)c1ncc(NS(=O)(=O)c2ccc(OC(F)(F)F)cc2)cn1` stands 11.9%; under `Cc1cccc(C(=O)N2CCN(c3ccc(-n4cccc4)nn3)CC2)c1`, 67.1%. Take `CNC(=O)[C@@H]1COC[C@H]2CN(C(=O)c3ccc(C)c(C)c3)C[C@H]21`: the cytotoxicity at 10 µM is 11.6%. Under `COc1ccc2c(c1)OC1(CCN(Cc3ccc(F)cc3)CC1)CC2=O` stands 9.09%; under `Cn1nc(C(=O)N2CCOCC2)cc1C(=O)Nc1c(Cl)cccc1Cl`, 12%; under `CCC(C)(C)n1nnnc1C(c1cccs1)N1CCc2ccccc2C1` (configuration not stated), 0.237%.

For `CN(C)c1ccc(C(=O)N2CCC(c3cc4cnccc4[nH]3)CC2)cc1`, the cytotoxicity at 10 µM stood at 1.12%. Under `CCOCCCNCc1cc2c(C)cc(C)cc2n2c(=O)n(C)nc12` stands -4%; under `Cc1cc(C(=O)N2CCCC2c2nc(O)cc(C(C)C)n2)on1` (configuration not stated), -3.42%; under `CC(C)N1CCCC(Cc2cncc(Br)c2)CC1` (configuration not stated), -7.5%.

Consider `CNc1cncc(C2CCCN2Cc2ccn(C)n2)n1` (configuration not stated), for which the cytotoxicity at 10 µM was -6.88%.

In the case of `Cc1ccc(C(=O)N2CCC(O)(CN3CCc4ccccc4C3)C2)s1` (configuration not stated), the cytotoxicity at 10 µM is -1.61%. Under `CN(c1ccncn1)C1CC2(CCN(C(=O)Cc3cccs3)C2)C1` (configuration not stated) stands -5.97%. With `CC(Sc1nncn1C)C(=O)NCCCOc1ccc(F)cc1` (configuration not stated), the cytotoxicity at 10 µM is -49.2%.

For `CC1CCCCN1C(=O)CCc1nnc(-c2ccccc2)o1` (configuration not stated), the cytotoxicity at 10 µM is -4.65%. As for `Cc1nc(CN(C)c2nccc(N(C)C)n2)cs1`, the cytotoxicity at 10 µM is -9.86%.

Regarding `O=C(c1ccccn1)N1CCN(C(c2ccccc2)C(F)(F)F)CC1` (configuration not stated), the cytotoxicity at 10 µM is -8.18%. `COCC(C)N1CCN(CCc2ccc3c(c2)CCO3)CC1` (configuration not stated): the cytotoxicity at 10 µM was 4.16%.

With `Clc1ccc2c(c1)C=C(CNC1CCc3ncnn3C1)CO2` (configuration not stated), the cytotoxicity at 10 µM is -1.19%. Under `CC1CN(C(=O)c2cnn(-c3ccccn3)c2C(C)C)CC(C)(C)O1` (configuration not stated) stands -3.09%. The result for `CCC(CNC(=O)CNC(C)=O)Oc1cccc(F)c1` (configuration not stated) reads -43.6%; that for `CCc1noc(C(C)N(C)Cc2cc(Br)ccc2OC)n1` (configuration not stated), -5.04%; that for `Cc1noc(C(C)N2CCN(c3ncnc4ccccc34)CC2)n1` (configuration not stated), 17.7%. The result for `Cc1ccc(C(=O)N2CCOC3(CCCC3)C2)c(=O)[nH]1` reads 7.87%; that for `COc1cc(C2(C(=O)NC3CCN(C4CC4)CC3)CC2)ccc1C`, 5.16%; that for `CC(=O)Nc1nc(CN(C)CC2CCCN2c2cccnn2)cs1` (configuration not stated), 15.1%.

With `CC(C)CNC(=O)c1cc(Br)c2c(c1)OCCO2`, the cytotoxicity at 10 µM amounted to 6.7%.

On to `O=C(NCc1ccccc1CN1CCC(O)CC1)Nc1ccccn1`, for which the cytotoxicity at 10 µM was found to be 8.52%. Regarding `CCc1cnc(CN(C)C(=O)Nc2cnn(CC3CCCO3)c2)s1` (configuration not stated), the cytotoxicity at 10 µM is 4.03%. Turning to `CCCS(=O)(=O)CCSc1cccc(C#N)c1`, the cytotoxicity at 10 µM was -3.85%.

As to `CC(CNC(=O)c1ccc(Cl)cc1F)N1CCCC1` (configuration not stated), the cytotoxicity at 10 µM is -3.85%. Under `Cc1ccc(S(=O)(=O)NCCCN2CCC(O)CC2)cc1Cl` stands 8.68%; under `O=C(CCCOc1ccccc1F)NCCCC(=O)Nc1cn[nH]c1`, -11.1%; under `Cc1cc(C)n(CC2CCCN2C(=O)c2ccc3c(c2)COC3)n1` (configuration not stated), 1.85%. Under `Cc1ccoc1C(=O)NCCOc1ncc(Cl)cc1Cl` stands 3.02%; under `Cc1ccc(NS(=O)(=O)c2cnn(Cc3ccccc3)c2)c(C(=O)O)c1`, -2.41%. With `Cn1cc(C(O)CNC(=O)c2ccc(F)cc2Cl)cn1` (configuration not stated), the cytotoxicity at 10 µM was determined as 0.055%. Under `CCCN(Cc1ccc(C#N)cc1)Cc1nnsc1Cl` stands -58.4%; under `CCn1cc(NC(=O)c2cccc(OCC(F)(F)F)n2)cn1`, -9.43%; under `NC(=O)CCN(C(=O)c1cccc2c1OCO2)c1ccccc1`, -16.5%. The result for `CCOc1ccc(C#N)cc1NCc1cc(C)on1` reads -60.8%; that for `CN(Cc1ccc2c(c1)OCCO2)Cc1nnnn1-c1ccccc1`, 20.5%. For the compound `COc1ccccc1C1(CNCc2cccc(O)c2)CCOCC1`, the cytotoxicity at 10 µM was determined as 9.18%.

Consider `CC(CNC(=O)c1c[nH]nn1)Oc1ccc(Cl)cc1` (configuration not stated), for which the cytotoxicity at 10 µM was 9.27%.

On to `CC(NCCCc1cnn(C)c1)c1ccc(Cl)s1` (configuration not stated), for which the cytotoxicity at 10 µM is 5.29%.

Regarding `CC(C)(C)c1nc(NS(=O)(=O)c2ccc(F)cc2)no1`, the cytotoxicity at 10 µM was determined as 4.71%. The result for `COCC(NC(=O)c1ccc[nH]1)c1cccc(C(F)(F)F)c1` (configuration not stated) reads -2.54%. `CC(C)(C)OC(=O)N1CCCc2ccc(NCc3ncc[nH]3)cc21`: the cytotoxicity at 10 µM was -5.99%. Under `CN(CCc1cccs1)C1CCCN(Cc2noc(C3CC3)n2)C1` (configuration not stated) stands -12.5%; under `O=C(CC1CC1)N1CCC2(CCCN(c3ncccn3)C2)CC1`, -71%; under `Cc1ccc(NCCCNc2nccc(-c3cn(C)nc3C)n2)nc1`, 14.5%.

Regarding `N#Cc1cccc(N2CCC(CO)(CCc3ccccc3)CC2)n1`, the cytotoxicity at 10 µM is -48%. The result for `OC(c1ccccn1)C1CCN(Cc2cc3n(n2)CCCNC3)CC1` (configuration not stated) reads 6.89%; that for `CC(C)(C)c1oc(C(N)=O)cc1CN1CCCCC(N)C1` (configuration not stated), 5.94%. Under `CC(C)(Cn1cnc(-c2ccccc2)c1-c1ccco1)N1CCOCC1` stands -38.8%; under `CC(C)=CCN1CCN(Cc2cc(C)c(O)c(C)c2)CC1CCO` (configuration not stated), -7.44%; under `CC(=O)c1ccc(CN2CC(Oc3ccccc3C)C2)cc1`, -4.73%. For the compound `COc1ccc(F)c(CN2CCCC(O)(CNCc3ccon3)C2=O)c1` (configuration not stated), the cytotoxicity at 10 µM was determined as 53.6%. For `CCNc1ccnc(N2CCN(Cc3ncccc3C)CC2)n1`, the cytotoxicity at 10 µM was -5.59%.

On to `Cc1cc2c(N3CCC(N(C)CCc4cnn(C)c4)CC3)ncnc2s1`, for which the cytotoxicity at 10 µM came out at 1.38%. Under `N#Cc1cccc(S(=O)(=O)N2CCCCC2CCN2CCCC2)c1` (configuration not stated) stands -123%.

`CN(Cc1cc(C2CC2)[nH]n1)C(=O)c1ccccc1C1CCNC1` (configuration not stated): the cytotoxicity at 10 µM turned out to be 1.89%. Under `O=C(CN1CCCC1)N1CCCC(CNS(=O)(=O)Cc2ccccc2)C1` (configuration not stated) stands -17.9%; under `CCC(NC(=O)CC1CCN(C(C)C)CC1)c1cn2cccnc2n1` (configuration not stated), -11.3%. The result for `Cc1csc(CN2CCC(C(=O)O)(n3ccc(-c4ccco4)n3)CC2)n1` reads -127%. Turning to `O=C(NCCC1CN(C2CCCC2)CCO1)c1cc(=O)[nH]c(=O)[nH]1` (configuration not stated), the cytotoxicity at 10 µM turned out to be 0.0145%. The result for `CN(C)C(=O)c1ccc2c(c1)nc(N1CC[C@H](O)C1)n2C` reads -18.8%; that for `O=C(c1cnc(-c2cccnc2)nc1)N1CCSCC1`, 0.431%. Under `Cc1cc(CN(C)C(=O)C(c2cccnc2)N2CCOCC2)n[nH]1` (configuration not stated) stands -52.7%; under `CN(Cc1nc(Cc2ccccc2F)no1)CC1Cc2ccccc2O1` (configuration not stated), -5.19%; under `Cc1nnsc1C(=O)NCc1cccnc1N(C)C`, -12.2%. The result for `CCC(O)Cn1cc(C2=CCN(Cc3cc(O)nc(C)n3)CC2)cn1` (configuration not stated) reads -9.2%; that for `CC(C)CN1CCc2[nH]cnc2C12CCN(C(=O)c1cnn(C)c1)CC2`, -4.68%. In the case of `CCNc1ncc(C(=O)NCCc2csc(CSC)n2)cn1`, the cytotoxicity at 10 µM is -5.63%.

For the compound `c1ccc2sc(N3CCC4(CCCN4Cc4ncc[nH]4)CC3)nc2c1`, the cytotoxicity at 10 µM was 9.3%. The result for `CCCN1CCN(C(=O)c2cnccn2)[C@H]2CS(=O)(=O)C[C@H]21` reads -19.8%. The result for `COc1ccccc1OCc1cc(C(=O)N2CCN[C@H](C)C2)n[nH]1` reads -9.09%. Consider `Cc1noc(C)c1CCC(=O)N1CCCN(Cc2cccs2)CC1`, for which the cytotoxicity at 10 µM is -3.39%. The result for `CCCc1n[nH]c(C2CN(Cc3nnc(C4CC4)o3)CCO2)n1` (configuration not stated) reads -20.2%; that for `CCc1nnsc1C(=O)N1CCOC(c2nc(C)n[nH]2)C1` (configuration not stated), -6.45%; that for `Cc1nccn1C1CCCN(C(=O)C2=NN(C)C(=O)CC2)C1` (configuration not stated), -7.49%. Under `Cc1nc(CNCC2CN(C)CCO2)cs1` (configuration not stated) stands -9.16%; under `CN(Cc1noc(C2CC2)n1)C1CCN(Cc2nnc(C3CC3)o2)C1` (configuration not stated), -5.28%. `COc1cccc(Nc2nc(-c3ccncc3)nc3c2CNCC3)c1`: the cytotoxicity at 10 µM was -6.61%. Under `OCC1CCC2(CC1)CN(Cc1ccsc1)Cc1ccccc1O2` (configuration not stated) stands -3.78%; under `CCn1ncc2c1C(COC)N(C(=O)c1cccs1)CC2` (configuration not stated), -112%. Turning to `c1ccc(NC[C@@H]2CCC[C@@H]3CN(Cc4nccs4)C[C@@H]32)nc1`, the cytotoxicity at 10 µM was -108%. Consider `CO[C@@H]1CCN(Cc2ccoc2)C[C@@H]1Cc1ccccc1`, for which the cytotoxicity at 10 µM was 16.5%.

As to `CO[C@H]1CCN(S(=O)(=O)c2cccnc2)[C@@H]2CN(CC3CC3)C[C@H]12`, the cytotoxicity at 10 µM was -73.5%. Under `Cc1ccc(N2CC[C@@H]3[C@@H]2CCN3Cc2ccsc2)nn1` stands -106%; under `CN1CCC2(COCc3cnc(N4CCOCC4)nc32)C1` (configuration not stated), -6.13%; under `COCC1CN(C(=O)c2ccoc2)Cc2cnn(CC3CCOCC3)c21` (configuration not stated), 2.77%.

Regarding `O=C(c1ccoc1)N1CCCC2(CCC(=O)N2Cc2ccncc2)C1` (configuration not stated), the cytotoxicity at 10 µM is -3.55%.

For the origin of these results see ChEMBL document CHEMBL4513216, “Probing the Open Global Health Chemical Diversity Library for Multistage-Active Starting Points for Next-Generation Antimalarials” (ACS Infect Dis, 2020).
